ChEMBL document CHEMBL4665669, “Novel tertiary sulfonamide derivatives containing benzimidazole moiety as potent anti-gastric cancer agents: Design, synthesis and SAR studies” (Eur J Med Chem, 2019)
The source made the active and inactive calls. No cut-off for these calls is given here.

Assays:
PC-3 = assay: Anticancer activity against human PC-3 cells assessed as inhibition of cell proliferation after 48 hrs by MTT assay; assay type: functional, cell-based; details: PC-3, 48 h
In short: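 MTT assay with 48 h compound exposure. MTT solution was then added and incubated 4 h at 37 °C, the supernatant discarded and formazan dissolved in DMSO, with absorbance read at 490 nm. IC50 values were calculated from three independent experiments, reported as mean SD.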

SGC-7901 [1] = assay: Induction of apoptosis in human SGC-7901 cells assessed as cleavage of PARP at 0.5 to 1.5 umol/L after 48 hrs Western blot analysis; assay type: functional, cell-based; details: dose micromol/L 0.5-1.5, time 48.0 hrs
In short: (§1)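 Western blot. Cells were treated with compound concentrations or DMSO for 48 h, then lysed, and lysates were denatured, run on SDS-PAGE and transferred to nitrocellulose. After blocking in 5% skimmed milk, membranes were incubated with primary antibodies at 4 °C for 8 h, then secondary antibodies, with ECL detection.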

MGC-803 [2] = assay: Cell cycle arrest in human MGC-803 cells assessed as accumulation at G2/M phase at 0.5 to 1.5 umol/L after 48 hrs by RNase/propidium iodide staining based flow cytometry; assay type: functional; details: dose micromol/L 0.5-1.5, time 48.0 hrs
In short: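 MGC-803, SGC-7901 and HGC-27 cells were seeded in 6-well plates and treated 48 h with compound or DMSO. Cells were then harvested and fixed in 70% cold ethanol at 4 °C for 8 h, and cell-cycle phase distribution was quantified by flow cytometry.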

HGC-27 [3] = assay: Inhibition of Ras/Raf/MEK/ERK signalling pathway in human HGC-27 cells assessed as downregulation of FoxO3a expression at 0.5 to 1.5 umol/L after 48 hrs by Western blot analysis; assay type: cell-based; details: dose micromol/L 0.5-1.5, time 48.0 hrs
In short: (§2)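 Cells treated with graded concentrations or DMSO for 48 h, then harvested and lysed. Lysates denatured, resolved by SDS-PAGE and transferred to nitrocellulose. Membranes blocked with 5% skimmed milk and probed with primary antibodies at 4 °C for 8 h, then with secondary antibodies. Bands detected by ECL.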

[4] = Selectivity index, ratio of IC50 for human GES1 cells to IC50 for human MGC-803 cells assessed as inhibition of cell proliferation after 48 hrs by MTT assay
In short: (§3)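 Fold selectivity is the IC50 in GES-1 normal gastric epithelial cells divided by the IC50 in the gastric cancer line (HGC-27, MGC-803 or SGC-7901). Both IC50s come from 48 h exposure, MTT (4 h, 37 °C), DMSO solubilisation and 490 nm absorbance, with three independent experiments.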

SGC-7901 [5] = assay: Inhibition of Ras/Raf/MEK/ERK signalling pathway in human SGC-7901 cells assessed as decrease in c-Raf phosphorylation after 48 hrs by Western blot analysis; assay type: cell-based; details: dose micromol/L 0.5-1.5, time 48.0 hrs; in short: as §2
MGC-803 [6] = assay: Induction of apoptosis in human MGC-803 cells assessed as downregulation of Bcl-2 level at 0.5 to 1.5 umol/L after 48 hrs Western blot analysis; assay type: functional, cell-based; details: dose micromol/L 0.5-1.5, time 48.0 hrs; in short: as §1
MGC-803 [7] = assay: Inhibition of Ras/Raf/MEK/ERK signalling pathway in human MGC-803 cells assessed as decrease in MEK1 phosphorylation after 48 hrs by Western blot analysis; assay type: cell-based; details: dose micromol/L 0.5-1.5, time 48.0 hrs; in short: as §2
MGC-803 [8] = assay: Cell cycle arrest at G2 phase in human MGC-803 cells assessed as downregulation of CDK1 level at 0.5 to 1.5 umol/L after 48 hrs by Western blot analysis; assay type: functional, cell-based; details: dose micromol/L 0.5-1.5, time 48.0 hrs; in short: as §1
HGC-27 [9] = assay: Cell cycle arrest at M phase in human HGC-27 cells assessed as upregulation of p-Histone-3 level at 0.5 to 1.5 umol/L after 48 hrs by Western blot analysis; assay type: functional, cell-based; details: dose micromol/L 0.5-1.5, time 48.0 hrs; in short: as §1
SGC-7901 [10] = assay: Induction of apoptosis in human SGC-7901 cells assessed as downregulation of Mcl-1 level at 0.5 to 1.5 umol/L after 48 hrs Western blot analysis; assay type: functional, cell-based; details: dose micromol/L 0.5-1.5, time 48.0 hrs; in short: as §1
SGC-7901 [11] = assay: Inhibition of Ras/Raf/MEK/ERK signalling pathway in human SGC-7901 cells assessed as effect on RAS level at 0.5 to 1.5 umol/L after 48 hrs by Western blot analysis; assay type: cell-based; details: dose micromol/L 0.5-1.5, time 48.0 hrs; in short: as §2
GES1 = assay: Cytotoxicity against human GES1 cells assessed as inhibition of cell proliferation after 48 hrs by MTT assay; assay type: cell-based; details: GES1, 48 h
In short: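 Normal gastric epithelial GES-1 cells were exposed to compound for 48 h. MTT was then added for 4 h at 37 °C. Formazan was dissolved in DMSO after the supernatant was removed, and absorbance was read at 490 nm. IC50 was computed from three independent experiments, given as mean SD.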

MGC-803 [12] = assay: Cell cycle arrest at G2 phase in human MGC-803 cells assessed as downregulation of Cyclin B level at 0.5 to 1.5 umol/L after 48 hrs by Western blot analysis; assay type: functional, cell-based; details: dose micromol/L 0.5-1.5, time 48.0 hrs; in short: as §1
HGC-27 [13] = assay: Cell cycle arrest at G2 phase in human HGC-27 cells assessed as downregulation of Cyclin B level at 0.5 to 1.5 umol/L after 48 hrs by Western blot analysis; assay type: functional, cell-based; details: dose micromol/L 0.5-1.5, time 48.0 hrs; in short: as §1
SGC-7901 [14] = assay: Induction of apoptosis in human SGC-7901 cells assessed as downregulation of Bcl-2 level at 0.5 to 1.5 umol/L after 48 hrs Western blot analysis; assay type: functional, cell-based; details: dose micromol/L 0.5-1.5, time 48.0 hrs; in short: as §1
[15] = Selectivity index, ratio of IC50 for human GES1 cells to IC50 for human SGC-7901 cells assessed as inhibition of cell proliferation after 48 hrs by MTT assay; in short: as §3
MGC-803 [16] = assay: Induction of apoptosis in human MGC-803 cells assessed as downregulation of Mcl-1 level at 0.5 to 1.5 umol/L after 48 hrs Western blot analysis; assay type: functional, cell-based; details: dose micromol/L 0.5-1.5, time 48.0 hrs; in short: as §1
MGC-803 [17] = assay: Inhibition of Ras/Raf/MEK/ERK signalling pathway in human MGC-803 cells assessed as downregulation of c-Myc expression at 0.5 to 1.5 umol/L after 48 hrs by Western blot analysis; assay type: cell-based; details: dose micromol/L 0.5-1.5, time 48.0 hrs; in short: as §2
HGC-27 [18] = assay: Inhibition of Ras/Raf/MEK/ERK signalling pathway in human HGC-27 cells assessed as decrease in MEK1 phosphorylation after 48 hrs by Western blot analysis; assay type: cell-based; details: dose micromol/L 0.5-1.5, time 48.0 hrs; in short: as §2
HGC-27 [19] = assay: Inhibition of Akt/mTOR signalling pathway in human HGC-27 cells assessed as decrease in mTOR phosphorylation at Ser2448 residue at 0.5 to 1.5 umol/L after 48 hrs by Western blot analysis; assay type: cell-based; details: dose micromol/L 0.5-1.5, time 48.0 hrs; in short: as §2
MGC-803 [20] = assay: Induction of apoptosis in human MGC-803 cells assessed as cleavage of caspase-7 at 0.5 to 1.5 umol/L after 48 hrs Western blot analysis; assay type: functional, cell-based; details: dose micromol/L 0.5-1.5, time 48.0 hrs; in short: as §1
SGC-7901 [21] = assay: Induction of apoptosis in human SGC-7901 cells assessed as upregulation of NOXA level at 0.5 to 1.5 umol/L after 48 hrs Western blot analysis; assay type: functional, cell-based; details: dose micromol/L 0.5-1.5, time 48.0 hrs; in short: as §1
HGC-27 [22] = assay: Induction of apoptosis in human HGC-27 cells assessed as increase in nucleus concentration at 0.5 to 1.5 umol/L after 48 hrs by imaging analysis; assay type: functional, cell-based; details: dose micromol/L 0.5-1.5, time 48.0 hrs
HGC-27 [23] = assay: Induction of apoptosis in human HGC-27 cells assessed as cleavage of caspase-7 at 0.5 to 1.5 umol/L after 48 hrs Western blot analysis; assay type: functional, cell-based; details: dose micromol/L 0.5-1.5, time 48.0 hrs; in short: as §1
SGC-7901 [24] = assay: Inhibition of Akt/mTOR signalling pathway in human SGC-7901 cells assessed as decrease in mTOR phosphorylation at Ser2448 residue at 0.5 to 1.5 umol/L after 48 hrs by Western blot analysis; assay type: cell-based; details: dose micromol/L 0.5-1.5, time 48.0 hrs; in short: as §2
MGC-803 [25] = assay: Induction of apoptosis in human MGC-803 cells assessed as induction of DNA fragmentation at 0.5 to 1.5 umol/L after 48 hrs by imaging analysis; assay type: functional, cell-based; details: dose micromol/L 0.5-1.5, time 48.0 hrs
HGC-27 [26] = assay: Induction of apoptosis in human HGC-27 cells assessed as downregulation of XIAP level at 0.5 to 1.5 umol/L after 48 hrs Western blot analysis; assay type: functional, cell-based; details: dose micromol/L 0.5-1.5, time 48.0 hrs; in short: as §1

Compound: COc1cc(N(Cc2nc3ccccc3[nH]2)S(=O)(=O)c2ccc(C)cc2)cc(OC)c1OC
- IC50 (PC-3): 3.34 µM
- Activity (SGC-7901 [1]): Active
- Activity (MGC-803 [2]): Active
- inhibition (HGC-27 [3]): Active
- Ratio IC50 [4]: 14.9
- inhibition (SGC-7901 [5]): Dose-dependent effect
- Activity (MGC-803 [6]): Active
- inhibition (MGC-803 [7]): Dose-dependent effect
- Activity (MGC-803 [8]): Active
- Activity (HGC-27 [9]): Active
- Activity (SGC-7901 [10]): Active
- inhibition (SGC-7901 [11]): inactive
- IC50 (GES1): 15.2 µM
- Activity (MGC-803 [12]): Active
- Activity (HGC-27 [13]): Active
- Activity (SGC-7901 [14]): Active
- Ratio IC50 [15]: 6.6
- Activity (MGC-803 [16]): Active
- inhibition (MGC-803 [17]): Active
- inhibition (HGC-27 [18]): Dose-dependent effect
- inhibition (HGC-27 [19]): Active
- Activity (MGC-803 [20]): Active
- Activity (SGC-7901 [21]): Active
- Activity (HGC-27 [22]): Active
- Activity (HGC-27 [23]): Active
- inhibition (SGC-7901 [24]): Active
- Activity (MGC-803 [25]): Active
- Activity (HGC-27 [26]): Active
